The values that follow come from PubChem BioAssay.

A short description of assay [1]: inhibitors of TNFa-induced NFkB p65 translocation, primary screen, imaging, HUVEC, MLSMR starter and 10KST1 sets (AID 438;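 active means inhibition above 20% together with a positive visual image hit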;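 further: compound added about 3h40 before a 20 min TNFalpha stimulation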;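 on inhibition: signal is the nuclear over cytoplasmic p65 intensity ratio per well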). As to conditions: HUVEC TNFa-induced p65 nuclear translocation; cell count: measured here: nuclei count (cytotoxicity indicator), at 2.08 µM; inhibition: at 2 µM, stronger effect = higher value, 0% TNFa-plus-vehicle, 100% no-TNFa wells.
Assay [2] is described as follows: endothelial E-selectin expression blockers – imaging, HUVEC, immunofluorescence, MLSMR starter and 10KST1 sets, primary screen (AID 487;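 active means visually confirmed hit in the image check and inhibition above 20%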;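 on inhibition: signal is fraction of cell area covered by stained E-selectin grains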;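 on nuclei count: 100% = median nuclei count of all wells on the same plate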). Conditions: HUVEC TNFalpha-induced E-selectin immunofluorescence imaging, at 2 µM; inhibition: stronger effect = higher value; nuclei count: measured here: cell number, toxicity.
A short description of assay [3]: Primary imaging screen for DUSP6 inhibitors that restore phospho-Erk in transfected HeLa cells, chemical complementation (AID 609;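 active means compounds giving at least 50% inhibition in the cell-based MKP-3 phosphatase rescue imaging test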;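 on inhibition: phospho-Erk level distribution per well compared with pooled transfected vehicle control wells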). Conditions: HeLa MKP-3 transfected, phospho-Erk imaging KS statistic, at 10 µM, cells stimulated with TPA for 15 min.
The target of assay [4] is Dual specificity protein phosphatase 6 (Homo sapiens) (UniProt Q16828). The assay is described as above. Conditions: HeLa MKP-3 transfected, phospho-Erk imaging KS statistic; at 10 µM; stronger effect = higher value; cells stimulated with TPA for 15 min.
Chain of Dual specificity protein phosphatase 6 (Homo sapiens) (Q16828 whole entry, looked up): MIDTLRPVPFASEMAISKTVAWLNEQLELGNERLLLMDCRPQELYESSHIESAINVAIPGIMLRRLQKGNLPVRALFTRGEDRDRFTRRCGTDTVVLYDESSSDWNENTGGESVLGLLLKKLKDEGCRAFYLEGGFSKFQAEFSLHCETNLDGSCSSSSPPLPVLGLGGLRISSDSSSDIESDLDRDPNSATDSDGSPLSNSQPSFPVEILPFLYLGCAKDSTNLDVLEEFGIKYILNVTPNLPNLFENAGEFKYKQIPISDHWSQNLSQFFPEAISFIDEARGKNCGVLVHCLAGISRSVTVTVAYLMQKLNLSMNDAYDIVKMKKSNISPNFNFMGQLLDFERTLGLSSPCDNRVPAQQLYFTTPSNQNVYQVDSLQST
Assay [5] deals with Voltage-gated potassium channel subunit beta-2 (Rattus norvegicus) (UniProt P62483). The assay is described as follows: inhibitors of rat Kvbeta2 reductase activity – biochemical, NADPH fluorescence, primary screen (AID 622;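 active means fluorescence slope higher than the sample average by over 3 SD, cut at about -0.22 in these data, passing the limit was not always enough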;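 further: slope of raw intensity against log time taken from 70 to 1610 s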). Conditions: recombinant KvBeta, 4-cyanobenzaldehyde reduction, at 10 µM, stronger effect = higher value.
Chain of Voltage-gated potassium channel subunit beta-2 (Rattus norvegicus) (P62483 whole entry, looked up): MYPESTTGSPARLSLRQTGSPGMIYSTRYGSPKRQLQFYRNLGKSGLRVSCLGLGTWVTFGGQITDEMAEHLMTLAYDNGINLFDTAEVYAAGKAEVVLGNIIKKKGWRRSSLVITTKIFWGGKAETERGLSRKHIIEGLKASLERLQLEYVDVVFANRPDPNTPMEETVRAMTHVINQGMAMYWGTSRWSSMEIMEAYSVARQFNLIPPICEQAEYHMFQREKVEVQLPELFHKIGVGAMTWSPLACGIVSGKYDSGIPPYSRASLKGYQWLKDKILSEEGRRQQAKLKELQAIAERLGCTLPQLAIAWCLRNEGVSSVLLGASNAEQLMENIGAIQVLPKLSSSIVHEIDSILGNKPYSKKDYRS
The target is the same in assay [6]. Nature of the assay: enhancers of rat Kvbeta2 NADPH turnover – biochemical, NADPH fluorescence, primary screen (AID 623;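 active means NADPH fluorescence slope more negative than the mean of all samples by about 3 SD, 99.7% confidence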;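 further: fluorescence intensity change per second fitted from 20 to 320 s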). Conditions: Recombinant KvBeta, NADPH fluorescence decrease slope, 10 min; at 10 µM; stronger effect = lower value.
Assay [7] has as its target Alpha-2C adrenergic receptor (Homo sapiens) (UniProt P18825). Nature of the assay: compounds altering alpha2C-coupled GIRK flux – cell-based, HEK293 alpha2C/GIRK1/2, thallium flux, primary screen (AID 624;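 active means fluorescence slope after compound addition differing from the mean of all screened samples at 99.7% confidence, in either direction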;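 further: slope of fluorescence ratio to pre-addition baseline per second over 15 to 24 s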). Conditions: thallium flux BTC fluorescence, at 10 µM, actives lie on both sides.
Assay [8] in a line: inhibitors of larval lipid processing in zebrafish, primary screen, whole organism, PED6 fluorescence, gall bladder and intestine (AID 686;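 active means a full or partial loss of lipid-probe fluorescence in the fish gall bladder, intestine or both, judged by eye; inactive means no fluorescence loss, or compound toxic to the fish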;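 further: larvae 5 to 7 days old with five fish per well; signal comes from phospholipase A2 cleavage of quenched PED6 carried via bile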). Conditions: Zebrafish larvae PED6 lipid processing, fluorescence scoring; screened at 20 µM (by protocol). In a few lines: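 System: live zebrafish larvae aged 5-7 days, whole organism; measure: graded gall bladder and intestinal fluorescence inhibition per well; incubation: overnight exposure; reagent: ingested quenched lipid PED6 at 100 nM; signal: By-eye fluorescence microscopy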

A short description of assay [9]: loss of swimming-algae plug formation – whole organism, Chlamydomonas reinhardtii, WT vs cilia-less mutant, absorbance, 96-well, primary screen (AID 463189).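 Further: 0% = wild type cc124 cells in DMSO and 100% = ciliumless bld1 mutant cells.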 As to conditions: Chlamydomonas reinhardtii gravitaxis, OD600 absorbance, 2 days; at 10 µM; stronger effect = higher value.
Where [10] appears, read: measured here: cell density z-score.
Setting [11] is: measured here: nuclear c-Myc green intensity z-score.
[12] abbreviates: measured here: nuclear pErk red intensity z-score, stronger effect = higher value.

Active and inactive are the calls of the source.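 How the source made its calls, unless noted: active means inhibition at or above 50% relative to wild type and mutant plate controls; inactive means inhibition below 50%.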

Chain of Alpha-2C adrenergic receptor (Homo sapiens) (P18825 whole entry, looked up): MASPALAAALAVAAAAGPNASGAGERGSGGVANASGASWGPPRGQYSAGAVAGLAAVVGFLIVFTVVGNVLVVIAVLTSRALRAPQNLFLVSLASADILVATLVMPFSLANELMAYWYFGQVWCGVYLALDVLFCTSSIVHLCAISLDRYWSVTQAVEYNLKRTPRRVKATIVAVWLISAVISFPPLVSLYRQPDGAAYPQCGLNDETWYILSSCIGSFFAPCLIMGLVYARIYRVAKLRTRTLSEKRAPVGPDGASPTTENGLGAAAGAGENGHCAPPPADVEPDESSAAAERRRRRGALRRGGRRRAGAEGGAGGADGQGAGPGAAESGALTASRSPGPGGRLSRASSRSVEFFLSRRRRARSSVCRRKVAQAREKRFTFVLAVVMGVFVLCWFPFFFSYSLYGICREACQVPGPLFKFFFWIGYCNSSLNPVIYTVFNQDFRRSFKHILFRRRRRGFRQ

For `CC(C)C1Cc2c(C#N)c(N)n(C)c(=S)c2CO1` (centres undefined), in [1], the cell count is 548. The inhibition was 1.3% (inactive) in assay [1], -204% (inactive) in assay [2], -8.76% (inactive) in assay [4] and -8.05% (inactive) in assay [9]. Besides, in assay [2], the nuclei count is 134%. The z-score in [3] (setting [10]) was -0.967; in [3] (setting [11]), 0.261; in [3] (setting [12]), 0.802. Moreover, the fluorescence slope in [5] was -0.509 (inactive). For the same compound, in [6], the NADPH fluorescence slope is -4e-05 (inactive). The slope in assay [7] is 0.00431 (inactive). Further, in assay [8], the compound was classed as inactive.

On to `O=C1OC(Nc2ccc(Br)cn2)c2ccccc21` (centres undefined), for which the cell count in assay [1] is 388. Also, the inhibition in [1] was 2.6% (inactive); in assay [2] it was 47.2% (inactive); in assay [4], -8.27% (inactive); in assay [9] it was -9.02% (inactive). Moreover, the nuclei count in [2] was determined as 94.3%. Besides, the z-score is -0.833 in assay [3] (setting [10]), -0.569 in [3] (setting [11]) and 0.497 in [3] (setting [12]). The fluorescence slope in [5] is -0.44 (inactive). The NADPH fluorescence slope in assay [6] was -1.7e-06 (inactive). In addition, the slope in assay [7] is 0.00494 (inactive). Moreover, the call in assay [8] was inactive.

With `CCOC(=O)C(c1ccccc1)N1CCN(c2ccc(OC)cc2)CC1` (centres undefined), the cell count in [1] is 365. For the same compound, the inhibition is -5.2% (inactive) in assay [1], -72.8% (inactive) in assay [2], 11.4% (inactive) in [4] and -10% (inactive) in assay [9]. The compound also gave a nuclei count in assay [2] of 146%. Also, the z-score was -0.336 in assay [3] (setting [10]), -0.989 in assay [3] (setting [11]) and -1.39 in assay [3] (setting [12]). Besides, in assay [5], the fluorescence slope is -0.422 (inactive). The NADPH fluorescence slope in [6] is -0.000118 (inactive). For the same compound, the slope in assay [7] is 0.00552 (inactive). For the same compound, the call in [8] was inactive.

Take `Clc1ccccc1-c1nn2c(-c3ccccn3)nnc2s1`: in [1], the cell count came out at 603. Besides, the inhibition in assay [1] was -6.7% (inactive); in assay [2] it was -82.4% (inactive); in assay [4], -0.674% (inactive); in assay [9], 48.8% (inactive). For the same compound, the nuclei count in [2] is 167%. In addition, the figures for the z-score in [3] (setting [10]), in assay [3] (setting [11]) and in assay [3] (setting [12]) were 0.327, 0.132 and -0.483, respectively. In assay [5], the fluorescence slope was -0.404 (inactive). For the same compound, in [6], the NADPH fluorescence slope was -0.000155 (inactive). For the same compound, the slope in assay [7] was 0.00777 (inactive). The outcome in [8] was inactive.

In the case of `Clc1ccccc1-c1nnc2sc(-c3ccco3)nn12`, the cell count in assay [1] was found to be 568. Further, the inhibition in [1] was -10.6% (inactive); in [2], 37.2% (inactive); in assay [4] it was 4.72% (inactive); in assay [9], 85.1% (active). This compound also yielded a nuclei count in assay [2] of 88.5%. Also, the z-score in assay [3] (setting [10]) was -0.391; in assay [3] (setting [11]), -0.433; in assay [3] (setting [12]), 1.6. The fluorescence slope in assay [5] was -0.43 (inactive). Moreover, the NADPH fluorescence slope in [6] was -4.6e-05 (inactive). Besides, the slope in [7] is 0.00572 (inactive). In addition, the result in assay [8] was inactive.

Turning to `CCCC(=O)Nc1sc2c(c1C#N)CCCC2`, the cell count in [1] was determined as 385. The inhibition in assay [1] was 7.8% (inactive); in assay [2], -83.9% (inactive); in assay [4] it was 3.56% (inactive); in [9], -10.7% (inactive). Further, the nuclei count in [2] was found to be 110%. In addition, the z-score was -0.165 in assay [3] (setting [10]), 0.756 in [3] (setting [11]) and -2.32 in assay [3] (setting [12]). Moreover, the fluorescence slope in assay [5] is -0.445 (inactive). Besides, the NADPH fluorescence slope in [6] is -0.000372 (inactive). Also, the slope in assay [7] was 0.00647 (inactive). The result in assay [8] was inactive.

For the compound `N#CC1=C(SCC(=O)c2ccccc2)NC2=C(C(=O)CCC2)C1c1ccco1` (centres undefined), the cell count in [1] turned out to be 310. In addition, the inhibition in [1] was -8% (inactive); in assay [2] it was -43.4% (inactive); in [4], 1.42% (inactive); in assay [9], -15.7% (inactive). In [2], this compound gave a nuclei count of 91.7%. The z-score in [3] (setting [10]) is -2.24; in [3] (setting [11]), 2.65; in assay [3] (setting [12]), -0.86. The fluorescence slope in [5] was -0.435 (inactive). In addition, the NADPH fluorescence slope in assay [6] is -3.2e-05 (inactive). For the same compound, the slope in [7] was 0.00719 (inactive). Moreover, in [8], the result was inactive.

`Cc1ccccc1C(=O)c1ccc2c(c1)n(C)c(=O)n2C`: the cell count in assay [1] turned out to be 547. The inhibition was -22.1% (inactive) in [1], -296% (inactive) in assay [2], 5.65% (inactive) in [4] and 0.416% (inactive) in assay [9]. The compound also gave a nuclei count in [2] of 200%. For the same compound, the z-score in [3] (setting [10]) was 1.43; in assay [3] (setting [11]), -1.34; in assay [3] (setting [12]) it was 1.32. Moreover, the fluorescence slope in assay [5] was -0.512 (inactive). Moreover, the NADPH fluorescence slope in [6] is -5.8e-05 (inactive). Moreover, the slope in assay [7] was 0.00384 (inactive). Also, in assay [8], the compound was called inactive.

Regarding `CCCCOC(=O)CSC1=C(C#N)C(c2ccccc2OC)C(C#N)C(=O)N1` (centres undefined), the cell count in assay [1] was 504. For the same compound, the inhibition in assay [1] is -3% (inactive); in [2] it was -46% (inactive); in assay [4], 9.39% (inactive); in assay [9], -21.1% (inactive). Also, the nuclei count in [2] was found to be 116%. The figures for the z-score in assay [3] (setting [10]), in [3] (setting [11]) and in [3] (setting [12]) were -0.706, 0.338 and 1.09, respectively. The fluorescence slope in [5] was -0.481 (inactive). The NADPH fluorescence slope in [6] is -0.000165 (inactive). Further, the slope in assay [7] is 0.00464 (inactive). Besides, in assay [8], the outcome was inactive.

In the case of `CCOC(=O)c1oc2cc(O)cc(C)c2c(=O)c1-c1cscn1`, the cell count in [1] is 583. Also, the inhibition in assay [1] was -5.6% (inactive); in assay [2], -117% (inactive); in [4], 19.8% (inactive); in assay [9], -5.6% (inactive). Besides, the nuclei count in [2] came to 133%. In addition, the z-score in assay [3] (setting [10]) is 0.544; in assay [3] (setting [11]) it was -0.073; in assay [3] (setting [12]), -1.73. The fluorescence slope in [5] was -0.569 (inactive). In [6], the NADPH fluorescence slope was -4.5e-05 (inactive). Besides, the slope in assay [7] is 0.0036 (inactive). Moreover, the compound was classed as inactive in assay [8].

`c1ccc(OCc2nn3c(-c4ccco4)nnc3s2)cc1`: the cell count in [1] is 654. Further, the inhibition is 3.2% (inactive) in assay [1], -139% (inactive) in assay [2], 11.9% (inactive) in assay [4] and 7.84% (inactive) in [9]. In addition, in assay [2], the nuclei count was 156%. The z-score was 2.72 in [3] (setting [10]), -1.05 in assay [3] (setting [11]) and -0.302 in [3] (setting [12]). In assay [5], the fluorescence slope is -0.417 (inactive). Moreover, in [6], the NADPH fluorescence slope is -0.000108 (inactive). Also, the slope in assay [7] is 0.00597 (inactive). Moreover, in [8], the call was inactive.

For `CCCCCCOC(=O)CCn1[nH]c(=O)c2ccccc2c1=O`, the cell count in assay [1] was 547. In addition, the inhibition was -12.2% (inactive) in assay [1], -119% (inactive) in assay [2], 7.93% (inactive) in [4] and 27.6% (inactive) in assay [9]. This compound also displayed a nuclei count in assay [2] of 136%. Besides, the z-score is 0.183 in assay [3] (setting [10]), -0.855 in assay [3] (setting [11]) and 0.203 in [3] (setting [12]). In addition, the fluorescence slope in assay [5] was -0.492 (inactive). For the same compound, the NADPH fluorescence slope in [6] is -6.3e-05 (inactive). In addition, in [7], the slope is 0.0065 (inactive). The compound was called inactive in [8].

In the case of `COc1cc(=O)n2c(-c3ccccc3)csc2n1`, the cell count in assay [1] worked out at 628. In addition, the inhibition is 0% (inactive) in assay [1], -58.9% (inactive) in assay [2], 13.2% (inactive) in assay [4] and 5.32% (inactive) in assay [9]. The nuclei count in [2] came out at 153%. Besides, the z-score in [3] (setting [10]) was -1.46; in assay [3] (setting [11]), 1.4; in assay [3] (setting [12]) it was 0.777. The fluorescence slope in assay [5] is -0.465 (inactive). Besides, the NADPH fluorescence slope in [6] was -0.000258 (inactive). Moreover, the slope in assay [7] is 0.00547 (inactive). Also, in [8], the compound was called inactive.

A word on the inhibition: it is the relative decrease from the control value, in per cent.
